Results: the array DNA melting data of Ke et al. (doi:10.1101/2024.01.08.574731)

How the values were obtained:
[1] = folding enthalpy; higher = less favourable; fluorescence melt of hairpins on a sequencing array, two-state fit; conditions: sodium 0.088 M
In short: (§1)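 To match UV melts, fitted temperatures were raised by 9.35 °C. These fits were bootstrapped two-state models that gave melting temperature and folding enthalpy, combined by inverse variance over four replicates. The input was normalised Cy3 fluorescence of library hairpins with annealed Cy3 and quencher oligos on a sequenced MiSeq flow cell, imaged in 50 mM Na-HEPES pH 8.0, 25 mM NaCl in 2.5 °C steps up to 60 °C.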

[2] = melting temperature; fluorescence melt of hairpins on a sequencing array, two-state fit, raised by 9.35 °C to match UV melts; conditions: sodium 0.088 M
In short: as §1

Sequence | folding enthalpy [1] [kcal/mol] | Tm [2] [°C]
GCGGCAGACCGC ((((....)))) | -23.2 | 56.2
GCGGCAGGAAACCGCCAC (.(((.(....).))).) | -12.7 | 47.5
GCGGCATCCGC ((((...)))) | -17.9 | 54.8
GCGGCATTCCGC ((((....)))) | -23.7 | 56.1
GCGGCCAACCGC ((((....)))) | -21.6 | 56.2
GCGGCCACGAAAGTGCGC (((..(((....)))))) | -17.4 | 52.7
GCGGCCATCCGC ((((....)))) | -18.5 | 60
GCGGCCCCCGC ((((...)))) | -20.4 | 56.6
GCGGCCCTCCGC ((((....)))) | -26.5 | 59.6
GCGGCCGAAAGGCAACGC ((((((....)))..))) | -19.1 | 64.3
GCGGCCGAAAGGCATCGC ((((((....)))..))) | -23 | 53.1
GCGGCCGAAAGGCCACGC ((((((....)))..))) | -13.6 | 65.1
GCGGCCGAAAGGCTCGC ((((((....))).))) | -23.5 | 68.8
GCGGCGACCCGC ((((....)))) | -15.4 | 57.3
GCGGCGATCCGC ((((....)))) | -16.7 | 54
GCGGCGCCCCGC ((((....)))) | -16.4 | 52.7
GCGGCGCCGAAAGGCCGC (((..(((....)))))) | -14.3 | 67.2
GCGGCGCGAAAGCACGGC ((.(.((....)).).)) | -20.5 | 56.4
GCGGCGCGAAAGCCCGGC ((.(.((....)).).)) | -14.6 | 59.8
GCGGCGCGAAAGCGAAGC ((..(((....)))..)) | -29 | 68.1
GCGGCGCGAAAGCGAGGC ((..(((....)))..)) | -24.8 | 63.9
GCGGCGCGAAAGCGATGC ((..(((....)))..)) | -38.6 | 69.1
GCGGCGCGAAAGCGTTGC ((..(((....)))..)) | -21.2 | 66.5
GCGGCGCGAAAGCTCGGC ((.(.((....)).).)) | -17.4 | 44.4
GCGGCGGCCCGC ((((....)))) | -13.8 | 58.5

Sequence | folding enthalpy [1] [kcal/mol] | Tm [2] [°C]
GCGGCTCCGAAAGGACGC (((..(((....)))))) | -41.2 | 54.7
GCGGCTTTCCGC ((((....)))) | -25 | 56.6
GCGGGACGCCGC ((((....)))) | -13.9 | 66.2
GCGGGACTCCGC ((((....)))) | -27.3 | 67.7
GCGGGAGGAAACTCCCAC (.(((((....))))).) | -13.7 | 48.7
GCGGGAGGAAACTCTCGC (((.(((....))).))) | -37.2 | 57.5
GCGGGAGGCCGC ((((....)))) | -18.4 | 57.8
GCGGGATCCCGC ((((....)))) | -41.9 | 59.3
GCGGGCAGCCGC ((((....)))) | -16.4 | 63.5
GCGGGCATCCGC ((((....)))) | -24.5 | 67
GCGGGCGAAAGCCTCGC ((((((....))).))) | -21.9 | 66.3
GCGGGCGGAAACACCCGC (((((.(....).))))) | -44.2 | 60.5
GCGGGCGGAAACGCCCAC (.(((((....))))).) | -8.92 | 57.2
GCGGGCTTCCGC ((((....)))) | -21.2 | 61
GCGGGGACCCGC ((((....)))) | -26.3 | 68.3
GCGGGGCGAAAGCCTAGC ((..(((....)))..)) | -19.2 | 64.2
GCGGGGCGAAAGCGGCGC (((..((....))..))) | -34.7 | 66.8
GCGGGGCGAAAGCTCAGC ((.(.((....)).).)) | -23.7 | 60.1
GCGGGGCGAAAGCTCGGC ((.(.((....)).).)) | -16.4 | 56.3
GCGGGGCGAAAGCTGCGC (((..((....))..))) | -27.2 | 65.6
GCGGGGTCGAAAGACCGC (((..(((....)))))) | -12.8 | 57.7
GCGGGTGCCCGC ((((....)))) | -30.3 | 57.4
GCGGGTGGAAACGCTCGC (((.(.(....).).))) | -24.6 | 52.1
GCGGGTGTCCGC ((((....)))) | -22.8 | 58.2
GCGGGTTCGAAAGAACGC (((..(((....)))))) | -12.3 | 45.5

Sequence | folding enthalpy [1] [kcal/mol] | Tm [2] [°C]
GCGGTAACCGC ((((...)))) | -27.8 | 57.5
GCGGTAAGCCGC ((((....)))) | -23.3 | 57.7
GCGGTACGAAAGTATCGC (((.(((....))).))) | -56.1 | 64.7
GCGGTCACCGC ((((...)))) | -23.8 | 63
GCGGTCGAAAGACCACGC ((((((....)))..))) | -17 | 57
GCGGTCGAAAGACCTCGC ((((((....)))..))) | -14.8 | 50.2
GCGGTCGGAAACGACTGC ((.((((....)))).)) | -41.5 | 64.2
GCGGTCGGAAACGGTCGC (((..((....))..))) | -25.1 | 52.2
GCGGTGATCCGC ((((....)))) | -28.1 | 54.8
GCGGTGCGAAAGCATGGC ((..(((....)))..)) | -21.8 | 56.1
GCGGTGCGAAAGCATTGC ((..(((....)))..)) | -22.4 | 59.2
GCGGTGGGAAACTACCGC (((((.(....).))))) | -37.5 | 60.5
GCGGTTAACCGC ((((....)))) | -28.7 | 66.7
GCGGTTACCCGC ((((....)))) | -28.4 | 56.7
GCGGTTGGAAACAATCGC (((.(((....))).))) | -40.8 | 56.1
GCGGTTGGCCGC ((((....)))) | -25.3 | 64.8
GCGGTTTCCCGC ((((....)))) | -25 | 56.2
GCGTAAAGACGC ((((....)))) | -17.8 | 46.9
GCGTAACACGC ((((...)))) | -20.9 | 55.7
GCGTAACCACGC ((((....)))) | -23.3 | 54.8
GCGTAACTACGC ((((....)))) | -25.4 | 57.1
GCGTAAGACGC ((((...)))) | -21.3 | 53
GCGTAAGGAAACTTATGC ((.((((....)))).)) | -31.2 | 45.6
GCGTAAGGAAACTTGTGC ((..(((....)))..)) | -10.8 | 29.7
GCGTAATAACGC ((((....)))) | -21.1 | 51.6

Sequence | folding enthalpy [1] [kcal/mol] | Tm [2] [°C]
GCGTAATACGC ((((...)))) | -18.7 | 51.9
GCGTAATGACGC ((((....)))) | -23.2 | 51.5
GCGTACCGAAAGGTTCGC (((.(((....))).))) | -50.5 | 63
GCGTACCTACGC ((((....)))) | -29.7 | 52.8
GCGTACGAAAGTAACGC ((((((....))).))) | -40.2 | 59.4
GCGTACGAAAGTACACGC ((((((....)))..))) | -19.1 | 52.6
GCGTACGAAAGTATCGC ((((((....))).))) | -39.6 | 53.4
GCGTACGGAAACGCACAC (.((.((....)).)).) | -12.6 | 38.1
GCGTACTTACGC ((((....)))) | -26.1 | 54.7
GCGTAGCCACGC ((((....)))) | -9.67 | 58.3
GCGTAGCGAAAGCTGTGC ((..(((....)))..)) | -10 | 46.1
GCGTAGGAAACTACGC ((((((....)))))) | -31.2 | 67.1
GCGTAGGACGC ((((...)))) | -17.2 | 55.2
GCGTAGGGAAACCCACAC (.((.((....)).)).) | -10.6 | 21.3
GCGTAGGGAAACTTACGC (((((.(....).))))) | -39.4 | 50.4
GCGTAGGGACGC ((((....)))) | -13 | 52
GCGTAGTAACGC ((((....)))) | -22 | 53
GCGTAGTTACGC ((((....)))) | -22.4 | 54.4
GCGTATAACGC ((((...)))) | -21 | 56.4
GCGTATACACGC ((((....)))) | -22.8 | 53.6
GCGTATATACGC ((((....)))) | -27.1 | 55
GCGTATCAACGC ((((....)))) | -25.6 | 53.9
GCGTATGAACGC ((((....)))) | -18.9 | 52
GCGTATGACGC ((((...)))) | -17.5 | 54
